target: T1, OR2M3 (Homo sapiens) (UniProt Q8NG83); details: stereoisomer not certain
T1 sequence (whole entry): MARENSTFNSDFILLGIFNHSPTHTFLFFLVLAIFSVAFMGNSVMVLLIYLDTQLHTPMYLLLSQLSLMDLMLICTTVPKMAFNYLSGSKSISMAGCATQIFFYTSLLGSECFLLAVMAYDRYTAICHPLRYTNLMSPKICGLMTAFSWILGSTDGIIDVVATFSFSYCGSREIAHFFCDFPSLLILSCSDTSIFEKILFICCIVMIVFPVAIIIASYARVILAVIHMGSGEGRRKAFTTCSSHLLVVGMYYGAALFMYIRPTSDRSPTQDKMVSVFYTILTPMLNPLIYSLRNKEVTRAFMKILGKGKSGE
How it was run: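 Each receptor–molecule pair is labelled responsive or non-responsive (inactive) according to whether the original authors judged the measured signal statistically different from baseline. The data were taken from the main text and supplementary material of published papers and checked for typos and inconsistencies. Assay methods differed by source, with transient luciferase assays in mammalian cell lines being common.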

Odorant receptor agonist call, inactive:
C=CC(=O)CCCCC
Cc1cccc(C)c1O
CC(C)c1ccc(C=O)cc1
CCCSSSC
OCCc1ccccc1
CC(=O)CC(C)(C)S
CCOC(=O)c1ccccc1
CCCCCC=O
COC(=O)C=Cc1ccccc1
COc1nccnc1CC(C)C
CCCCCC(C)O (configuration not stated)
CC(C)=CC1CC(C)CCO1 (configuration not stated)
CCC=CCCC=CC=O
CCCSSSCCC
CC(=O)c1ccccc1N
CCC=CCCOC(C)=O
CCC(=O)C(C)S (configuration not stated)
C=Cc1ccc(O)cc1
CC(=O)C1=NCCS1
CCCCCCO
Cc1ccc(O)cc1
CCCCC1OC(=O)CC1C (configuration not stated)
CC(=O)OCCc1ccccc1
CSSc1ccoc1C
CC(C)CCO
CC(=O)c1cnccn1
CCC(S)C(C)=O (configuration not stated)
CCOC(=O)CCSC
COc1ccc2ccc(=O)oc2c1
CCCC(S)CCO (configuration not stated)
O=C(O)C=Cc1ccc(O)cc1
CCCCCCCC(C)=O
CSCSC
CCCCCCCC1CCC(=O)O1 (configuration not stated)
CCCCC(C)CCC(=O)O (configuration not stated)
CCCCC(=O)O

Odorant receptor agonist call, active:
CCCC(S)C(C)CO (configuration not stated)
